Experimental findings from PMC2674070 (Journal of immunology (Baltimore, Md. : 1950), 2009) are described below.

Ends that are not written are not given here.

Sequence of H-2K^b (P61769 21-119): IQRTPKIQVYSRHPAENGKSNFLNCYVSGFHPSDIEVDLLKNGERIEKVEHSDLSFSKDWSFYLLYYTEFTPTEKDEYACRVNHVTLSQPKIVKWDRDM
Sequence of H-2K^b (P01901 22-369): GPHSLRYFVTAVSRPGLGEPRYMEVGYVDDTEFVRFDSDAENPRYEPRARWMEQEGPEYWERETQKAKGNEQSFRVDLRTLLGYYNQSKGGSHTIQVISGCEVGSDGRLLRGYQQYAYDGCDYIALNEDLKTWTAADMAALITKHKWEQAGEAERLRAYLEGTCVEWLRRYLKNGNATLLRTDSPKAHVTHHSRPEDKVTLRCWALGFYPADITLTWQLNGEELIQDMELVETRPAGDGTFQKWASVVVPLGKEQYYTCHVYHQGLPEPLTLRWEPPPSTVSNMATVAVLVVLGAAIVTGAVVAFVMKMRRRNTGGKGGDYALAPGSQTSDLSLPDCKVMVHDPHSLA
Sequence of H-2D^b (P01899 25-362): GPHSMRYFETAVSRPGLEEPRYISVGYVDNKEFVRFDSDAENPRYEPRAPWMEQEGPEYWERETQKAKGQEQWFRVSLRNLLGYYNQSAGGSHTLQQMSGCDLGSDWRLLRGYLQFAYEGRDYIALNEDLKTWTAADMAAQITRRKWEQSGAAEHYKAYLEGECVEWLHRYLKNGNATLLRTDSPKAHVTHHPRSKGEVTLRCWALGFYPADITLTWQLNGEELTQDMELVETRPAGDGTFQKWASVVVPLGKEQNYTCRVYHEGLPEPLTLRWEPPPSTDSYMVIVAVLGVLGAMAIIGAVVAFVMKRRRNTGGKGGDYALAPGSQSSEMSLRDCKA
Sequence of H-2D^b (P61769 21-119, further chain): as the sequence (P61769 21-119) above

The first assay has as its target H-2D^b (Mus musculus, UniProt P01899). The assay is described as follows: MHC peptide-binding assay, purified H-2D^b.
As a reminder, the IC50 is the concentration that gives 50% inhibition. Higher therefore signals weaker potency in that assay. On to RALIFILL [Epitope M60-67], for which the concentration for half-maximal inhibition (IC50) is under 2000 nM. MTMRCIGI [Epitope E-2-6] yielded an IC50 of under 2000 nM. Compound VSWTMKIL [Epitope E451-458] displayed a half-inhibitory concentration (IC50) of under 2000 nM.

Another assay concerns the target H-2K^b (Mus musculus, UniProt P01901). Description: MHC peptide-binding assay, purified H-2K^b. An outline of the steps:
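Radiolabelled (chloramine-T) reference peptide at 0.1-1 nM is incubated at room temperature for 2 days with purified MHC (1 µM to 1 nM), 1-3 µM human β2-microglobulin and protease inhibitors. MHC-peptide complexes are captured on plates coated with Y3 (anti-H-2K^b) antibody, and bound cpm are read by microscintillation counting. Test peptides are ≥95% pure by reverse-phase HPLC.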
On to RMLINRFTM [NS5_237-245], for which the IC50 is under 2000 nM. As for LAVTIMAIL [NS2A145-153], the half-maximal inhibitory concentration (IC50) is under 2000 nM. TAIANQATV [NS4B66-74] came in with a half-inhibitory concentration (IC50) of under 2000 nM. For FSLGVLGM [NS2A8-15], the half-maximal inhibitory concentration (IC50) is under 2000 nM. On the same count and under the same terms, for `CC(C)C[C@H](NC(=O)[C@H](CO)NC(=O)[C@@H](NC(=O)[C@H](CC(N)=O)NC(=O)[C@@H](NC(=O)[C@H](CO)NC(=O)[C@@H](N)CO)C(C)C)C(C)C)C(=O)N[C@H](C(=O)O)[C@@H](C)O` [NS4B59-66] the value was under 2000 nM; for VSWTMKIL [Epitope E451-458], 458 nM.
